Measurements from different studies.
Protocols differ between the studies behind these lines.
Target: Atypical kinase COQ8A, mitochondrial (COQ8A, Homo sapiens, UniProt Q8NI60)

Structure (SMILES)	assay	setting	remaining binding [%]
CN(CCCC(F)(F)F)c1nccc(-c2cnn3ncccc23)n1	binding	1 µM	99
C[C@@H](c1ccc(-n2cnc3c(N)ncnc32)cc1)N1CCc2nn(C)c(Cc3ccccc3)c2C1=O	binding, competition with immobilised ligand	0.1 µM	84
O=C(c1ccc(Nc2ncc(Cl)c(-c3ccc(Cl)s3)n2)cc1)N1CCC(N2CCCC2)CC1	binding, competition with immobilised ligand	1 µM	100
O=c1nc(-c2ccccn2)sc2ccccc12	cell-free assay, competition with immobilised ligand	1 µM	88
C[C@@H]1CN(c2ccc3ncc(-c4ccc5[nH]nc(C6CC6)c5c4)n3n2)C[C@H](C)O1	binding, competition with immobilised ligand	50 nM	94
COc1cnc(Nc2cccc(S(N)(=O)=O)c2)nc1N1CCN(c2ccccc2)CC1	binding, competition with immobilised ligand	1 µM	100
N[C@@H]1CCN(c2nccc(-c3cnn4ncccc34)n2)C1	binding	1 µM	100
FC(F)(F)c1ccc2c(c1)nc(-c1cccnc1)n2C1CC1	cell-free assay, competition with immobilised ligand	1 µM	100
O=C(NCC1CCOCC1)c1n[nH]cc1NC(=O)c1c(F)cccc1F	binding, competition with immobilised ligand	1 µM	86
C[C@@H]1CCN(c2nccc(-c3cnn4ncccc34)n2)C1	binding	1 µM	100
C[C@H](c1ccnc(Nc2nc3ccc(-c4cc(N(C)C)ncn4)cc3[nH]2)c1)N1CCN(C(=O)CC(F)(F)F)CC1	cell-free assay, competition with immobilised ligand	0.1 µM	100
C=CC(=O)N1CCC(C(=O)NCC(=O)N2CCN(c3nc(-c4cnc(N)nc4C(F)F)nc(N4CCOCC4)n3)CC2)CC1	binding, competition with immobilised ligand	1 µM	78
Cc1cc(NC(=O)c2cccc(S(F)(F)(F)(F)F)c2)cc(-n2ccn3nc(-c4cccnc4)cc23)c1	cell-free assay, competition with immobilised ligand	1 µM	82.8
O=C(NCCCN1CCOCC1)c1ccc(Nc2nccc(-c3cc4ccccc4s3)n2)cc1	binding, competition with immobilised ligand	1 µM	90
c1cncc(-c2cccc(Nc3nccc(NC4CCCCC4)n3)c2)c1	binding, competition with immobilised ligand	10 µM	81
COc1ccnn2ncc(-c3ccnc(N(C)C)n3)c12	binding	1 µM	100
CNCc1ccccc1-c1csc([C@H](C)Nc2nc(C)nc3cc(OC)c(OC)cc23)c1	cell-free assay, competition with immobilised ligand	1 µM	91
N#Cc1ccccc1CSc1nnc2c(n1)[nH]c1ccccc12	binding, competition with immobilised ligand	10 µM	95
c1cnn2ncc(-c3ccnc(N4CCC45COC5)n3)c2c1	binding	1 µM	100
O=C(NCc1ncc(C(F)(F)F)cc1Cl)c1ccc2c(c1)C1(CCS(=O)(=O)CC1)[C@@H](C1CC1)N2S(=O)(=O)c1ccc(F)cc1	cell-free assay, competition with immobilised ligand	1 µM	90
O=C(NCCCN1CCOCC1)c1ccc(Nc2ncc(Cl)c(-c3ccc(Cl)s3)n2)cc1	binding, competition with immobilised ligand	1 µM	100
CN(C)c1ncc(F)c(-c2cnn3ncccc23)n1	binding	1 µM	96
CS(=O)(=O)c1cc(C2(NC(=O)c3cncc4c3cnn4-c3ccc(F)cc3)CC2)ccn1	cell-free assay, competition with immobilised ligand	1 µM	100
